Assay results pooled from the literature.
Lines come from different studies, so protocols differ.
Cell line: NCI-H460
Observed: cell growth or viability

| Structure (SMILES) | method | concentration | time | endpoint | result |
| --- | --- | --- | --- | --- | --- |
| COc1ccc(NC(=O)Nc2cccc(-c3cn(Cc4cccc(Cl)c4)nn3)c2)cc1 | CCK-8 | 50 µM | 72 h | viability | 105% |
| C[C@H](Nc1ccc2c(c1)OCCn1cc(N3C(=O)OC[C@H]3C(F)F)nc1-2)C(N)=O | ATP luminescence |  | 5 days | EC50 | 2.9 µM |
| O=C(Nc1ccc(Cl)cc1)Nc1cccc(-c2cn(Cc3cccc(Br)c3)nn2)c1 | CCK-8 | 50 µM | 72 h | viability | 88.2% |
| CCCCCCCCCCCCCCCCCCOc1cccc(CC(=O)OCC[N+]2(C)CCCC2)c1 | SRB | 10 µM |  | inhibition | 4.17% |
| O=C(CSc1nc2ccccc2s1)N/N=C/c1ccc(OCC(=O)Nc2cccc([N+](=O)[O-])c2)cc1 | MTS |  | 72 h | IC50 | 15.8 µM |
| CCCCCCCCCCCCCCCCCCOc1ccccc1CC(=O)OCC[N+]1(C)CCCC1 | SRB | 10 µM |  | inhibition | 72.5% |
| O=c1cc(OCc2cc(-c3ccccn3)no2)c2ccccc2o1 | MTS |  | 72 h | IC50 | > 100 µM |
| CCCCCCCCCCCCCCCCCCOc1ccc(CC(=O)OCC[N+]2(C)CCCC2)cc1 | SRB | 10 µM |  | inhibition | 0.31% |
| COc1ccc(NC(=O)Nc2ccc(-c3cn(Cc4ccc(Br)cc4)nn3)cc2)cc1 | CCK-8 | 50 µM | 72 h | viability | 86.6% |
| c1ccc(-c2cc(CNc3cccc4cccnc34)on2)nc1 | MTS |  | 72 h | IC50 | > 100 µM |
| COc1ccc(NC(=O)NCc2cn(Cc3ccc(Cl)cc3)nn2)cc1 | CCK-8 | 50 µM | 72 h | viability | 91.8% |
| CCCCCCCCCCCCCCCCCCOc1cccc(CC(=O)OCCC[N+](C)(C)C)c1 | SRB | 10 µM |  | inhibition | 4.47% |
| O=c1cc(OCc2cc(-c3ccc(C(F)(F)F)cc3)no2)c2ccccc2o1 | MTS |  | 72 h | IC50 | > 100 µM |
| COc1ccc(NC(=O)Nc2cccc(-c3cn(Cc4ccc(C)cc4)nn3)c2)cc1 | CCK-8 | 50 µM | 72 h | viability | 102% |
| CCCCCCCCCCCCCCCCCCOc1ccc(CC(=O)OCC[N+]2(C)CCOCC2)cc1 | SRB | 10 µM |  | inhibition | 0.33% |
| COc1ccc(NC(=O)Nc2ccc(-c3cn(Cc4ccc(Cl)cc4)nn3)cc2)cc1 | CCK-8 | 50 µM | 72 h | viability | 86.8% |
| FC(F)(F)c1cc(OCc2cc(-c3ccccn3)no2)c2ccccc2n1 | MTS |  | 72 h | IC50 | > 100 µM |
| CCCCCCCCCCCCCCCCCCOc1ccc(CC(=O)OCC[N+](CC)(CC)CC)cc1 | SRB | 10 µM |  | inhibition | 15.8% |
| O=c1cc(OCc2cc(-c3ccc(Cl)cc3Cl)no2)c2ccccc2o1 | MTS |  | 72 h | IC50 | > 100 µM |
| O=C(CSc1nc2ccccc2s1)N/N=C/c1ccc(OCC(=O)Nc2cccc(Cl)c2)cc1 | MTS |  | 72 h | IC50 | 29.6 µM |
| COc1ccc(NC(=O)Nc2cccc(-c3cn(Cc4ccccc4C)nn3)c2)cc1 | CCK-8 | 50 µM | 72 h | viability | 80.7% |
| N#Cc1ccc(-c2cc(CNc3cccc4cccnc34)on2)cc1 | MTS |  | 72 h | IC50 | > 100 µM |
| CCCCCCCCCCCCCCCCCCOc1cccc(CC(=O)OCC[N+]2(C)CCCCC2)c1 | SRB | 10 µM |  | inhibition | 0.88% |
| N#Cc1ccc(-c2cc(COc3cc(=O)oc4ccccc34)on2)cc1 | MTS |  | 72 h | IC50 | > 100 µM |
| COc1ccc(NC(=O)Nc2cccc(-c3cn(Cc4ccc(Cl)cc4)nn3)c2)cc1 | CCK-8 | 50 µM | 72 h | viability | 104% |
| FC(F)(F)c1cc(OCc2cc(-c3ccc(Cl)cc3Cl)no2)c2ccccc2n1 | MTS |  | 72 h | IC50 | > 100 µM |
| CCCCCCCCCCCCCCCCCCOc1ccccc1CC(=O)OCC[N+](CC)(CC)CC | SRB | 10 µM |  | inhibition | 65.4% |
